Published values from different studies.
Effect on: enzyme activity
Mode: inhibitor
KIT: Mast/stem cell growth factor receptor Kit (KIT, Homo sapiens, UniProt P10721)
KIT V560G: Mast/stem cell growth factor receptor Kit (KIT, Homo sapiens, UniProt P10721, V560G)

SMILES | target | technique | concentration | inhibition
COc1cc2ncnc(Nc3ccc(Oc4ccccc4)cc3C)c2cc1OC | KIT | – | 1 µM | -1%
CN(C)C1CCN(CC#Cc2nn(C3CCCC3)c3nc(NCc4ccccc4)ncc23)C1 (stereo not shown) | KIT | FRET | 10 µM | 11%
CNC(=O)c1cc2c(Oc3ccc(NC(=O)C4(C(=O)Nc5ccc(F)cc5)CC4)cc3)ccnc2cc1OC | KIT V560G | radiometric | 1 µM | 92%
CC/C(=N\NC(=O)NCc1cccc(O)c1)c1ccc(O)c(C)c1O | Mast/stem cell growth factor receptor Kit (KIT, Homo sapiens, UniProt P10721, D816V) | – | 0.1 µM | 1.4%
COc1cc2ncnc(Nc3ccc(Oc4ccccc4)c(C)c3C)c2cc1OC | KIT | – | 1 µM | 8%
O=C(CSc1nc2nccnc2c(=O)n1CCc1ccccc1)Nc1nccs1 | Mast/stem cell growth factor receptor Kit (KIT, Homo sapiens, UniProt P10721, T670I/V559D) | – | 10 µM | 1%
COc1cc(-c2cc(-c3ccc(N4CCNCC4)cc3)cnc2N)cc(OC)c1OC | KIT V560G | – | 1 µM | 5%
CS(=O)(=O)Nc1cccc(-c2csc(NC(=O)CSc3nc4nccnc4c(=O)n3CCc3ccccc3)n2)c1 | KIT | – | 10 µM | -5%
CCOc1cc(-c2nncn2C)ccc1Nc1ncc2cc(C)nc(NCC(C)(C)C)c2n1 | KIT | FRET | 1 µM | < 15%
CCCS(=O)(=O)Nc1ccc(F)c(C(=O)c2c[nH]c3ncc(-c4ccc(Cl)cc4)cc23)c1F | KIT | – | 1 µM | < 20%
